Source: PubChem BioAssay AID488780 (The Scripps Research Institute Molecular Screening Center, 2010)
The source made the active and inactive calls.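 The calls were made as follows: active = IC50 at or below 5 µM; inactive = the rest.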

Target: Steroidogenic factor 1 (Homo sapiens) (UniProt Q13285)
Experiment: SF-1 inhibitor potency in reporter cells, dose response, selectivity assay for LRH1 inverse agonist project, cell-based, luminescence (AID 488780)
Conditions: HEK293T SF-1 5xSFRE luciferase reporter, 20 h; for fold change, <1 = inhibition: at 10 µM (top of the series)
Outline: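 Material: HEK293T with SF-1 and 5xSFRE luciferase reporter; Dosing: Nine-point dilution series, nominal top 10 µM; Incubation: 24 h bulk transfection before replating, then 20 h compound exposure; Signal: luminescence from SFRE-driven luciferase; Evaluation: IC50 from percent inhibition versus DMSO; Control set: DMSO-treated cells as normalization reference; Replicates: triplicate.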

Sequence of Steroidogenic factor 1 (Homo sapiens) (Q13285 whole entry, looked up): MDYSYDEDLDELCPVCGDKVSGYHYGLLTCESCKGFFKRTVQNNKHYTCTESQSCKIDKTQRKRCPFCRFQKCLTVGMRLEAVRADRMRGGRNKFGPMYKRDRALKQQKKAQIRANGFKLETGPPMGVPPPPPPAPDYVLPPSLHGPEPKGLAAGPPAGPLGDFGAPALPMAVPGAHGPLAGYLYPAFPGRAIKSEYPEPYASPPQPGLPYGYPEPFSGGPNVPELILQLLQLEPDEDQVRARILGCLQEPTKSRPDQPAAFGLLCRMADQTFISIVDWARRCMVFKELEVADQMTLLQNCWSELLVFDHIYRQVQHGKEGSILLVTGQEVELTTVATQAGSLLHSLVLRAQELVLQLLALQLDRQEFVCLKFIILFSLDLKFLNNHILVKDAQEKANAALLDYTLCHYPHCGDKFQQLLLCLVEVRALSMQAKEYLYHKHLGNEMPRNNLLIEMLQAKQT

SMILES	IC50	fold change, <1 = inhibition
O=c1cc(N2CCN(c3nc(-c4ccccc4)ns3)CC2)[nH]c(=O)n1C1CCCCC1		inactive
CC(C)Cn1c(=O)cc(N2CCN(c3cccc(C(F)(F)F)c3)CC2)[nH]c1=O		inactive
CCn1c(=O)cc(N2CCN(c3cccc(Cl)c3)CC2)[nH]c1=O		inactive
CCn1c(=O)cc(N2CCN(c3cccc(C(F)(F)F)c3)CC2)[nH]c1=O		inactive
O=c1cc(N2CCN(C3CCCCC3)CC2)[nH]c(=O)n1C1CCCCC1	inactive	
Cn1c(=O)cc(N2CCN(c3cccc(Cl)c3)CC2)[nH]c1=O		inactive
O=c1cc(N2CCN(Cc3ccc(Cl)cc3)CC2)[nH]c(=O)n1C1CCCCC1		inactive
O=c1cc(N2CCN(c3ccnc4cc(Cl)ccc34)CC2)[nH]c(=O)n1C1CCCCC1		inactive
C=CCn1c(=O)cc(N2CCN(c3cccc(C(F)(F)F)c3)CC2)[nH]c1=O		inactive

Results, then the compound that gave them:

IC50	fold change, <1 = inhibition	SMILES
> 10 µM (inactive)		O=c1cc(N2CCN(c3cccc(Cl)c3)CC2)[nH]c(=O)n1C1CCCCC1
	inactive	O=c1cc(N2CCN(c3cccc(Cl)c3Cl)CC2)[nH]c(=O)n1C1CCCCC1
	inactive	O=c1cc(N2CCN(c3cccc(C(F)(F)F)c3)CC2)[nH]c(=O)n1C1CCCCC1
	inactive	O=c1cc(N2CCN(c3ccccc3)CC2)[nH]c(=O)n1C1CCCCC1
	inactive	O=c1cc(N2CCN(c3ccccn3)CC2)[nH]c(=O)n1C1CCCCC1
	inactive	Cc1cc(C)cc(N2CCN(c3cc(=O)n(C4CCCCC4)c(=O)[nH]3)CC2)c1
	inactive	O=c1cc(N2CCN(c3cccc(Cl)n3)CC2)[nH]c(=O)n1C1CCCCC1
